Experimental data: PMC5888399 (The FASEB Journal, 2017)
Where two headings read alike, the source gives them in different places. Marks after values point to notes of the source that are not given here.

Assays:
exercised mdx mice [1] = assay: Forelimb grip strength; assay type: in vivo, mouse; conditions: for Percentage change in normalized forelimb grip strength: vs mdx vehicle
Procedure, shortened: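 Mice were treadmill-exercised to unmask the phenotype. Forelimb grip force was measured weekly with a grip strength meter, at least 48 h after the last treadmill session: at UNIBA in phase 1 (4 wk), and at UNIBA and AGA in phase 2 (12 wk). Values were normalized to body weight. Outputs were percentage change vs WT or mdx vehicle and recovery score relative to the WT–mdx difference.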

exercised mdx mice [2] = assay: Hindlimb grip strength; assay type: in vivo, mouse; conditions: 12 wk, AGA
Procedure, shortened: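 In the 12-wk phase 2 study at AGA, treadmill-exercised mice had hindlimb grip force measured weekly with a grip strength meter, at least 48 h after the last treadmill session. Dosing was via drinking water at 10 or 50 mg/kg per day, with spring water as vehicle.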

DIA muscle of mdx mice = assay type: in vivo, mouse
EDL muscle of mdx mice = assay type: in vivo, mouse; conditions: for % change EDL twitch force: vs mdx vehicle
mdx EDL muscle fibers = assay type: in vivo, mouse; conditions: 4 wk
[3] = tested on: FDB muscle fibers of mdx mice; assay: Fura-2 microfluorescence, resting cytosolic Ca2+ in isolated FDB myofibers; assay type: in vivo, mouse; conditions: 4 wk
Procedure, shortened: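 FDB muscles were dissected after 4 wk of drinking-water dosing. Myofibers were isolated enzymatically in Ringer's with 0.8–1 mg/ml collagenase type XI-S for 45 min at 37°C, under constant agitation and O2 flux. Resting cytosolic Ca2+ was then measured by fura-2 microfluorescence (UNIBA).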

Ca2+-dependent calpains = assay: Calpain activity in DIA muscle lysates; assay type: in vivo, mouse; conditions: treated groups, 4 wk, not significant
[4] = tested on: DIA and GC muscles of mdx mice; assay: Histologic evaluation; assay type: in vivo, mouse; conditions: for Change in % damaged, total damaged gastrocnemius (%) / CNFs in DIA / Change in % damaged, total damaged DIA (%): 12 wk; for Change in % damaged, total damaged gastrocnemius (%) / Change in % damaged, total damaged DIA (%): vs mdx vehicle; for CNFs in DIA: vehicle 72.3 ± 1.6
Procedure, shortened: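 Diaphragm and left gastrocnemius were frozen in isopentane cooled in N2 (AGA) or paraffin-fixed (UNIBA). Sections of 6–10 μm were H&E-stained. Scored items: inflammation, degeneration, regeneration, centronucleated and normal fibers, and total damaged area. Five random images were taken per section, with blinded analysis on at least 6 animals per group.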

creatine kinase (CK) = assay: CK serum levels; assay type: in vivo, mouse
Procedure, shortened: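 Serum was taken from blood drawn by cardiac puncture. CK was measured spectrophotometrically with a diagnostic kit. Mice received drinking-water dosing of 10 or 50 mg/kg per day, with spring water as vehicle.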

[5] = tested on: RyR1, FKB1α, UTRN, MIOG, FSTN, BNIP3, TGF-β, CYBB; assay: Real-time PCR gene expression in GC muscle; assay type: in vivo, mouse
Procedure, shortened: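 Total RNA was extracted from gastrocnemius (UNIBA) and reverse-transcribed at 25°C for 10 min, 42°C for 50 min and 70°C for 15 min. TaqMan real-time PCR used 8 ng cDNA per reaction, singleplex, in triplicate. Targets were RyR1, FKBP1α, utrophin, myogenin, follistatin, BNIP3, TGF-β and CYBB, normalized to GAPDH.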

[6] = S48168 plasma and GC muscle levels; assay type: in vivo, mouse; conditions: for Skeletal muscle (GC) concentration (mean) / Plasma concentration (mean): AGA; for Plasma concentration (mean): 20–30 min after drinking water withdrawn; for concentration at 2 h: mdx, mouse, oral, UNIBA
Procedure, shortened: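 Drug levels in plasma and gastrocnemius were measured by LC-MS/MS (ESI+, PFP column) after protein precipitation on phospholipid-removal plates, with a stable-isotope-labelled internal standard. In phase 2, blood was collected 20–30 min (AGA) or 2 h (UNIBA) after drinking water was withdrawn, following 12 wk of dosing at 10 or 50 mg/kg per day.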

[7] = Body weight, organ and muscle mass; assay type: in vivo, mouse
Procedure, shortened: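 mdx and WT mice given test compound in spring water (vehicle) ad libitum, targeting 10 or 50 mg/kg per day. Dose was calculated from weekly water volume per cage divided by animals and normalized to mean body weight. Body weight was tracked over 4 or 12 wk of treatment. Data are means ± sem. WT vs mdx vehicle was compared by unpaired t test; doses vs mdx vehicle by 1-way ANOVA with Dunnett's test.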

[8] = tested on: PKA-phosphorylated RyR channels in SR vesicles from either cardiac or skeletal muscles; assay: Calstabin rebinding to RyR channels in SR vesicles; assay type: binding; conditions: data not shown
Oral bioavailability = assay type: in vivo; conditions: data not shown
young mdx mice = conditions: short term (2 wk) treatment; cited from earlier work
[9] = 50 mg/kg per day, 4 wk, not significant

## COc1ccc2c(c1)CN(Cc1ccc(C(=O)O)cc1)CCS2 [S48168/ARM210]
Exercised mdx mice [1]; 10 mg/kg per day, 12 wk, AGA
  Normalized forelimb grip strength vs mdx vehicle: no statistically significant effect
Exercised mdx mice [1]; 10 mg/kg, week 12, UNIBA
  Recovery score, normalized forelimb force: 35%
Exercised mdx mice [1]; 10 mg/kg, week 12, UNIBA, vehicle 4.06 ± 0.20
  Normalized forelimb force: 5 ± 0.23 KGF/kg
Exercised mdx mice [1]; 10 mg/kg/d, 12 wk, AGA
  Percentage change in normalized forelimb grip strength: +3%
Exercised mdx mice [1]; 50 mg/kg per day, 12 wk, AGA, vehicle 3.62 ± 0.14
  Normalized forelimb grip strength: 3.99 ± 0.15 KGF/kg
Exercised mdx mice [1]; 50 mg/kg per day, W4, phase 1 UNIBA
  Recovery score, absolute forelimb strength: 70%
Exercised mdx mice [1]; 50 mg/kg, week 12, UNIBA
  Recovery score, normalized forelimb force: 12%
Exercised mdx mice [1]; 50 mg/kg/d, 12 wk, AGA
  Percentage change in normalized forelimb grip strength: +10** %
Exercised mdx mice [1]; 50 mg/kg/d, 12 wk, UNIBA
  Percentage change in normalized forelimb grip strength: +8%
Exercised mdx mice [2]; 50 mg/kg per day
  Normalized hindlimb grip strength: statistically significant ameliorative effect
Exercised mdx mice [2]; treatment groups
  Absolute hindlimb grip strength vs mdx vehicle: no differences
DIA muscle of mdx mice; 10 mg/kg per day, 12 wk, UNIBA, vs mdx vehicle
  % change DIA twitch force: +2%
DIA muscle of mdx mice; 50 mg/kg per day, 4 wk
  DIA specific tetanic force vs mdx vehicle: significantly higher
DIA muscle of mdx mice; 50 mg/kg per day, 4 wk, 120 and 140 Hz
  DIA force–frequency relationship vs mdx vehicle: significantly higher values
DIA muscle of mdx mice; any dose level, 4 wk
  DIA fatigue and recovery from fatigue: no effect
EDL muscle of mdx mice; 10 mg/kg per day, 12 wk, AGA
  % change EDL twitch force: −2%
EDL muscle of mdx mice; 10 mg/kg per day, 12 wk, UNIBA
  % change EDL twitch force: −1%
EDL muscle of mdx mice; 50 mg/kg per day, 12 wk, AGA
  % change EDL twitch force: +6%
EDL muscle of mdx mice; 50 mg/kg per day, 12 wk, UNIBA
  EDL stiffness: slight but not significant amelioration
EDL muscle of mdx mice; 12 wk, data not shown
  EDL fatigue-related decline in force and recovery from fatigue vs mdx vehicle: no differences
  EDL muscle-contraction kinetics (time to peak, half relaxation time): no effect
EDL muscle of mdx mice; both doses, 4 wk
  EDL muscle force (twitch and specific tetanic): no effect
EDL muscle of mdx mice; either dose, 12 wk, UNIBA
  Force decrease in EDL muscle from eccentric contraction: No protective effect
Mdx EDL muscle fibers; 50 mg/kg per day, all durations of depolarizing pulses
  Mechanical threshold: potential for fiber contraction, rheobase voltage: significant shift in the potential for fiber contraction toward WT values
Mdx EDL muscle fibers; printed 50 mg/kg per day
  Mechanical threshold: rheobase voltage: slight but nonsignificant effect
[3]; 10 mg/kg per day
  Level of cytosolic Ca2+ vs mdx vehicle: no difference
[3]; 50 mg/kg per day
  Reduction in cytosolic Ca2+ vs mdx vehicle myofibers: 25%
Ca2+-dependent calpains
  Calpain activity in DIA: trend toward a reduction
[4]; 10 mg/kg per day, AGA
  Change in % damaged, total damaged gastrocnemius (%): 1%
[4]; 10 mg/kg, UNIBA
  CNFs in DIA: 62.4 ± 2.9%
[4]; 50 mg/kg per day, 4 wk
  Percentage of regenerating area in GC: significant increases
[4]; [9]
  Percentage of regeneration in DIA: increase in the percentage of regeneration
  Percentage of total damage in DIA: reduction in the percentage of total damage
[4]; 50 mg/kg per day, 4 wk, significant
  Percentage of total damage in GC: decreases
[4]; 50 mg/kg per day, AGA
  Change in % damaged, total damaged DIA (%): −10* %
  Change in % damaged, total damaged gastrocnemius (%): 5%
[4]; 50 mg/kg per day, UNIBA
  Change in % damaged, total damaged DIA (%): −19%
[4]; 50 mg/kg, UNIBA
  CNFs in DIA: 53.3 ± 2.5%
[4]; either dose, 4 wk
  Number of CNF vs normal fibers in DIA or GC: No marked differences
Creatine kinase (CK); 12 wk, UNIBA and AGA
  CK level: no significant changes
Creatine kinase (CK); either dosage, 4 wk
  Serum level of CK vs mdx vehicle: No significant change
[5]; 50 mg/kg per day, 4 wk
  BNIP3 gene expression level vs mdx vehicle: trend toward an increase
  Gene expression of RyR1 compared with WT mice: significant increase
[5]; 10 or 50 mg/kg per day, 4 wk
  Expression of RyR1, FKB1α, UTRN, MIOG, FSTN, TGF-β, or CYBB vs mdx vehicle: No significant changes
[5]; any dose, 12 wk
  Expression level of RyR1, calstabin, or BNIP3: No significant changes
[6]; 10 mg/kg, 12 wk treatment
  Skeletal muscle (GC) concentration (mean): 0.552 µg/g
  Plasma concentration (mean): 6125 ng/mL
[6]; 50 mg/kg, 12 wk treatment
  Skeletal muscle (GC) concentration (mean): 1.716 µg/g
  Plasma concentration (mean): 18775 ng/mL
[6]; gastrocnemius (GC) skeletal muscle, 10 mg/kg, Skeletal muscle (GC) concentration (mean), 4 wk treatment
  concentration at 2 h: 151 ng/g
[6]; gastrocnemius (GC) skeletal muscle, 10 mg/kg, Skeletal muscle (GC) concentration (mean), 12 wk treatment
  concentration at 2 h: 123 ng/g
[6]; gastrocnemius (GC) skeletal muscle, 50 mg/kg, Skeletal muscle (GC) concentration (mean), 4 wk treatment
  concentration at 2 h: 512 ng/g
[6]; gastrocnemius (GC) skeletal muscle, 50 mg/kg, Skeletal muscle (GC) concentration (mean), 12 wk treatment
  concentration at 2 h: 1160 ng/g
[6]; plasma, 10 mg/kg, Plasma concentration (mean), 10 mg/kg, 4 wk treatment, about 2 h after drinking water withdrawn
  concentration at 2 h: 881 ng/mL
[6]; plasma, 50 mg/kg, Plasma concentration (mean), 50 mg/kg, 4 wk treatment, about 2 h after drinking water withdrawn
  concentration at 2 h: 3020 ng/mL
[7]; 10 mg/kg per day, 4 wk
  Heart mass normalized to body weight vs mdx vehicle: lower normalized mean value
[7]; 10 mg/kg per day, 12 wk, UNIBA
  Quadriceps mass, absolute and normalized: significant increase
[7]; 50 mg/kg per day, 12 wk, UNIBA, n = 8
  Liver mass normalized to body weight: 56.39 ± 2.61 g/g × 1000
[7]; 4 wk
  Mass of various skeletal muscles: no drug effect
[7]; 10 or 50 mg/kg per day, 4 wk, phase 1
  Body weight vs mdx vehicle: no changes in body weight
[7]; 12 wk, UNIBA and AGA, any time point
  Body weight vs mdx vehicle: no changes in body weight
[8]
  Calstabin binding to PKA-phosphorylated RyR channels: effectively re-establish calstabin binding
Oral bioavailability
  Oral bioavailability: good oral bioavailability

## COc1ccc2c(c1)CN(C)CCS2 [S107]
Young mdx mice
  Muscle function in young mdx mice: improved muscle function
